pIC50, pKi: −log10 of the molar value. Active and inactive are the calls of the source. The calls are words filed in the database; no cut-off is given here.
Assays:
Sortase A [1] = molecular target: T1, Sortase A (Staphylococcus aureus, UniProt Q9S446); experiment: Irreversible inhibition of recombinant Staphylococcus aureus sortase A deltaN24 expressed in Escherichia coli BL21(DE3) cells using Abz-LPATG-Dnp as substrate preincubated for 10 mins followed by substrate addition and measured every 1 min for 15 mins by FRET-based assay
Summary of the method: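 SaSrtAΔN24 preincubated with compound for 10, 20, 40 or 60 min before FRET IC50 determination with Abz-LPATG-Dnp in Tris pH 7.5, NaCl, CaCl2 buffer.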

Staphylococcus aureus [2] = experiment: Anti-infectivity against Staphylococcus aureus Newman infected in Galleria mellonella larvae assessed as survival rate at 25 mg/kg and measured after 120 hrs; assay type: functional
Summary of the method: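 G. mellonella larvae (2-2.5 cm, creamy), starved 24 h at room temperature. S. aureus grown in TSB to A600 1.0, washed and resuspended in PBS, premixed with compound in vehicle (5% DMSO, 20% PEG300, 75% PBS with 6.6% solutol HS-15). Injected into last proleg at about 1 × 10^6 CFU/larva (Newman) or 1 × 10^7 CFU/larva (USA300). Groups of 15 kept at 37 °C, survival recorded 120 h, Mantel–Cox test.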

Sortase A [3] = molecular target: T1, Sortase A; experiment: Irreversible inhibition of recombinant Staphylococcus aureus sortase A deltaN24 expressed in Escherichia coli BL21(DE3) cells using Abz-LPATG-Dnp as substrate assessed as inactivation constant preincubated for 60 mins followed by substrate addition and measured every 1 min for 15 mins by fluorescence intensity based assay
Summary of the method: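 Variable inhibitor concentrations incubated with SaSrtAΔN24 or SpSrtAΔN81 for different times, followed by FRET enzyme kinetics with Abz-LPATG-Dnp. kobs fitted as kinact × [I]/(KI + [I]) to give kinact and KI.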

Staphylococcus aureus [4] = experiment: Anti-virulence activity against Staphylococcus aureus Newman harbouring deltasrtA mutant assessed as decrease in cell-wall anchored SpA level at 25 to 200 uM by FITC-labelled human IgG based […]; assay type: functional, organism-based; conditions: dose 25-200 µM
Summary of the method: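 S. aureus grown in TSB (1:1000 dilution) with inhibitor until A600 1.0. Washed cells incubated with FITC-labelled human IgG in PBS for 30 min at room temperature in the dark, rinsed, and read by fluorescence. Three technical replicates, three independent experiments. Mean ± SEM, unpaired two-tailed Student's t test (n = 3).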

[5] = Inhibition of recombinant Streptococcus pyogenes sortase A deltaN81 transpeptidation expressed in Escherichia coli BL21 (DE3) cells using IsdA64 to 323 as substrate preincubated for 20 mins followed by substrate addition and measured after 1.5 hrs by SDS-PAGE-based assay
Summary of the method: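 SrtA (200 µg mL-1) preincubated with inhibitor (1–50 µM) for 20 min at room temperature in Tris pH 7.5, NaCl, CaCl2 buffer. IsdA64-323 (300 µg mL-1 final) and 3 mM (Gly)3 added, incubated at 37 °C for 1.5 h, then run on 12% SDS-PAGE. IC50 from band quantification of precursor and mature product. Two independent experiments.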

[6] = Inhibition of recombinant Streptococcus pyogenes sortase A deltaN81 transpeptidation expressed in Escherichia coli BL21 (DE3) cells using Abz-LPATG-Dnp as substrate preincubated for 20 mins followed by substrate addition and measured every 1 min for 15 mins by FRET assay
Summary of the method: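 His-tagged enzyme purified by Ni-NTA and gel filtration. 1 µM SrtA preincubated with compound (0.05–50 µM) for 20 min at room temperature in 50 mM Tris-HCl pH 7.5, 150 mM NaCl, 5 mM CaCl2. Reaction started with 10 µM Abz-LPATG-Dnp, read at ex 309/em 420 nm. IC50 from a sigmoidal dose–response fit; triplicates, two experiments.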

COc1ccc(/C=C/C=C2C(=O)NC(=O)NC2=O)cc1
pIC50 (Sortase A [1]): 5.96 | Activity (Staphylococcus aureus [2]): 46.7% | pKi (Sortase A [3]): 5.61 | Activity (Staphylococcus aureus [4]): Active | pIC50 [5]: 5.23 | pIC50 [6]: 5.86

Source: ChEMBL document CHEMBL5107962, “Covalent sortase A inhibitor ML346 prevents Staphylococcus aureus infection of Galleria mellonella” (RSC Med Chem, 2022)
